Results gathered from unrelated publications.
Each line is one published result; the experiments were not run side by side.
Target: Mitogen-activated protein kinase kinase kinase 10 (MAP3K10, Homo sapiens, UniProt Q02779)

Structure (SMILES) | test | setting | measurement | result
CNC(=O)c1cc(Oc2ccc(NC(=O)Nc3ccc(Cl)c(C(F)(F)F)c3)cc2)ccn1 | cell-free assay | 0.5 µM | remaining signal | 104%
C[C@@H]1CN(c2cc(-c3n[nH]c4ccc(OC5(C)CC5)cc34)ncn2)C[C@H](C)O1 | cell-free assay, competition with immobilised ligand | 0.1 µM | remaining binding | 100%
Oc1ccc(-c2nc(-c3ccncc3)c(-c3ccc(F)cc3)[nH]2)cc1 | cell-free assay | 0.5 µM | remaining signal | 32.8%
Cc1cc(NC(=O)c2cccc3cc(-c4cccc5[nH]nc(N)c45)ccc23)ccc1F | enzyme activity, inhibitor | 0.1 µM | activity vs control | 98%
CS(=O)(=O)NCC[C@H](NC(=O)c1cncc2c1cnn2-c1ccc(F)cc1)c1ccnc(S(C)(=O)=O)c1 | cell-free assay, competition with immobilised ligand | 1 µM | remaining binding | 75%
O=C(Nc1cnn(-c2csc(C(=O)NC3COC3)c2)c1)Nc1ccccc1Cl | enzyme activity, inhibitor | 5 µM | remaining activity | 98.5%
C[C@@H]1CCN(C(=O)CC#N)C[C@@H]1N(C)c1ncnc2[nH]ccc12 | cell-free assay, inhibitor | 0.5 µM | remaining signal | 105%
c1ccc(CNc2nc(N3CCOc4ccccc43)nc3c2CCCC3)cc1 | target engagement in cells, inhibitor, chemoproteomics | 20 mM | inhibition | 14.1%
Nc1ncnc2occ(-c3ccc(NC(=O)Nc4cc(C(F)(F)F)ccc4F)cc3)c12 | cell-free assay, inhibitor | 20 µM | remaining signal | 0%
Cn1nc(C(=O)NCc2ccc(C(=O)O)cc2)cc1-c1ccc2[nH]ccc2c1 | cell-free assay, competition with immobilised ligand | 0.1 µM | remaining binding | 100%
CC(C)(C)c1nc2c(s1)c1nc(N)ncc1c1ccc(NS(=O)(=O)c3c(F)cccc3F)c(F)c12 | enzyme activity, inhibitor, radiometric | 1 µM | remaining activity | 102%
Clc1ccc(Nc2nnc(Cc3ccncc3)c3ccccc23)cc1 | cell-free assay | 0.5 µM | remaining signal | 110%
CC/C(=N\NC(=O)NCc1cccc(O)c1)c1ccc(O)c(C)c1O | enzyme activity, inhibitor | 0.1 µM | inhibition | 6.2%
CNCc1ccccc1-c1csc([C@@H](C)Nc2nc(C)nc3cc(OC)c(OC)cc23)c1 | cell-free assay, competition with immobilised ligand | 1 µM | remaining binding | 96%
Cc1sc(C(=O)NC2COC2)cc1-n1cc(NC(=O)Nc2c(F)cccc2Cl)cn1 | enzyme activity, inhibitor | 10 µM | remaining activity | 90.8%
O=C(N1CCS(=O)(=O)CC1)N1C[C@H](c2ccc(OC(F)(F)F)cc2)C[C@H](c2nc(C3CC3)no2)C1 | cell-free assay, competition with immobilised ligand | 1 µM | remaining binding | 99%
COc1cc2c(N3CCN(C(=O)Nc4ccc(OC(C)C)cc4)CC3)ncnc2cc1OCCCN1CCCCC1 | cell-free assay | 0.5 µM | remaining signal | 101%
